Measured values published in ChEMBL document CHEMBL2440088, “A synthetic compound, 4-acetyl-3-methyl-6-(3,4,5-trimethoxyphenyl)pyrano[3,4-c]pyran-1,8-dione, ameliorates ovalbumin-induced asthma” (Bioorg Med Chem, 2013).
Calls of active or inactive are those of the source. No cut-off for these calls is given here.

How the values were obtained:
[1] = system: Mus musculus; experiment: Antiinflammatory activity in ovalbumin-sensitized Balb/c mouse asthma model model assessed as reduction in methacholine-induced airway hyperresponsiveness at 1 mg/kg, po; type: functional, organism-based; set-up: dose 1 mg/kg
Summary of the method: (§1)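 AHR was read in OVA-sensitized/challenged Balb/c mice (n = 6 per group) 24 h after the final allergen challenge, by barometric whole-body plethysmography. A 3 min baseline came first, then inhalation of methacholine at 50 or 100 mg ml⁻¹, with the read-out as enhanced pause (Penh).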

[2] = system: Mus musculus; experiment: Antiinflammatory activity in ovalbumin-sensitized Balb/c mouse asthma model model assessed as reduction of eosinophils, neutrophils, lymphocytes, and macrophages level in BAL fluid at 1 mg/kg, po; type: functional, organism-based; set-up: dose 1 mg/kg
Summary of the method: (§2)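 Male Balb/c mice, 6 weeks old and 20-25 g, n = 6 per group, were sensitized ip on days 0 and 14 with 100 μg OVA precipitated with 20 mg aluminum hydroxide in 200 μl PBS. They were challenged intranasally with 1% OVA in 50 μl PBS on days 15, 17, 19, 21, 23 and 25, and sacrificed on day 27.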

[3] = system: Mus musculus; experiment: Antiinflammatory activity in ovalbumin-sensitized Balb/c mouse asthma model model assessed as reduction of goblet cell hyperplasia in lungs at 1 mg/kg, po by PAS staining; type: functional, organism-based; set-up: dose 1 mg/kg; summary of the method: as §2
[4] = system: Mus musculus; experiment: Antiinflammatory activity in ovalbumin-sensitized Balb/c mouse asthma model model assessed as reduction of eosinophils infiltration in lungs at 10 mg/kg, ip by hematoxylin and eosin staining; type: functional, organism-based; set-up: dose 10 mg/kg; summary of the method: as §2
[5] = system: Mus musculus; experiment: Antiinflammatory activity in ovalbumin-sensitized Balb/c mouse asthma model model assessed as reduction of airway smooth muscle thickness in lungs at 10 mg/kg, ip by IHC staining; type: functional, organism-based; set-up: dose 10 mg/kg; settings: Muscle tissue; summary of the method: as §2
[6] = biological target: Transcription factor p65 (Homo sapiens) (UniProt Q04206); experiment: Inhibition of TNFalpha/IL4/IL1-beta-induced NFkappaB p65 nuclear translocation in human A549 cells at 50 uM after 15 mins by Western blotting analysis; type: cell-based; settings: in the assay text read “after 1 hr” for “after 15 mins”
Summary of the method: (§3)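 Nuclear extracts were western blotted for p65 or phospho-STAT6, with bands normalized to PCNA by densitometry over three experiments.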

[7] = system: Mus musculus; experiment: Antiinflammatory activity in ovalbumin-sensitized Balb/c mouse asthma model model assessed as reduction in IgE level in serum at 10 mg/kg, ip after 48 hrs of last dose by ELISA; type: functional, organism-based; set-up: dose 10 mg/kg; summary of the method: as §2
[8] = system: A549; experiment: Cytotoxicity against human A549 cells assessed as cell viability at 50 uM after 24 hrs by MTS assay; type: cell-based; settings: a549, 24 h
Summary of the method: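 A549 cells were seeded at 2×10⁴ cells per well and grown 24 h at 37 °C, then exposed to 0, 5, 10 or 50 μM for 24 h. MTS reagent was added for a further 4 h and absorbance read at 490 nm; assays were run in triplicate.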

[9] = biological target: T1, Signal transducer and activator of transcription 6 (Homo sapiens) (UniProt P42226); experiment: Inhibition of TNFalpha/IL4/IL1-beta-induced STAT6 phosphorylation in human A549 cells at 50 uM after 15 mins by Western blotting analysis; type: cell-based; settings: in the assay text read “after 1 hr” for “after 15 mins”; summary of the method: as §3
T1 sequence (whole entry): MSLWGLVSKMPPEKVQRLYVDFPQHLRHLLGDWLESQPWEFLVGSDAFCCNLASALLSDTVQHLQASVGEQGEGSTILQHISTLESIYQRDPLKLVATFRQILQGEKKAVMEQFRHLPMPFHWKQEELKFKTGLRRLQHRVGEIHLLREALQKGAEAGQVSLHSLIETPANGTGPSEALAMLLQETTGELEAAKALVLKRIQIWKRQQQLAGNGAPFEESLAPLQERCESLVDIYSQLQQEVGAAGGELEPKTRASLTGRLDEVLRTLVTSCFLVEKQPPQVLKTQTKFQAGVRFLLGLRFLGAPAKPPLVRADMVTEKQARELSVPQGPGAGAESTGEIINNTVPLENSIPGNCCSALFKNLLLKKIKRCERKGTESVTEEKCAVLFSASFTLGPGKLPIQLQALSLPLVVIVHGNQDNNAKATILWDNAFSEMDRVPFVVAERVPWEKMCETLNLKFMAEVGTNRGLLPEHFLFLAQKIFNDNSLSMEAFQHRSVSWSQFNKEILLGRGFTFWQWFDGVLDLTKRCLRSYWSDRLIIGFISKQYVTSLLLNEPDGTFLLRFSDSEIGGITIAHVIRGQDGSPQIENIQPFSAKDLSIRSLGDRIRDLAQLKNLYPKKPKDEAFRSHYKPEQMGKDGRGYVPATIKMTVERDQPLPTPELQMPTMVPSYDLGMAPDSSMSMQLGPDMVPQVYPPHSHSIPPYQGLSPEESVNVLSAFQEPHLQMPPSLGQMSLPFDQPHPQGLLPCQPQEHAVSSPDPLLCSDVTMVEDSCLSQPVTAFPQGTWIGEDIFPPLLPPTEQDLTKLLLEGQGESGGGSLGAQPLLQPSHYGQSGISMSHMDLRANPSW

[10] = system: Mus musculus; experiment: Antiinflammatory activity in ovalbumin-sensitized Balb/c mouse asthma model model assessed as reduction of goblet cell hyperplasia in lungs at 10 mg/kg, ip by PAS staining; type: functional, organism-based; set-up: dose 10 mg/kg; summary of the method: as §2
[11] = system: A549; experiment: Inhibition of TNFalpha/IL4/IL1-beta-induced CCL11 secretion in human A549 cells at 5 uM treated 1 hr before TNFalpha/IL4/IL1-beta stimulation measured after 24 hrs by ELISA; type: functional
Summary of the method: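 Confluent A549 cells were held in serum-free RPMI for 24 h, pretreated 1 h with 0-50 μM, then stimulated with IL-1β (10 ng ml⁻¹), TNF-α (100 ng ml⁻¹) and IL-4 (100 ng ml⁻¹) for 24 h. Eotaxin in the supernatant was measured by ELISA; three independent experiments were run.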

[12] = system: Mus musculus; experiment: Antiinflammatory activity in ovalbumin-sensitized Balb/c mouse asthma model model assessed as reduction of eosinophils, neutrophils, lymphocytes, and macrophages level in BAL fluid at 10 mg/kg, ip; type: functional, organism-based; set-up: dose 10 mg/kg; summary of the method: as §2
[13] = system: Mus musculus; experiment: Antiinflammatory activity in ovalbumin-sensitized Balb/c mouse asthma model model assessed as reduction in methacholine-induced airway hyperresponsiveness at 10 mg/kg, ip; type: functional, organism-based; set-up: dose 10 mg/kg; summary of the method: as §1

Sequence of Transcription factor p65 (Homo sapiens) (Q04206 whole entry): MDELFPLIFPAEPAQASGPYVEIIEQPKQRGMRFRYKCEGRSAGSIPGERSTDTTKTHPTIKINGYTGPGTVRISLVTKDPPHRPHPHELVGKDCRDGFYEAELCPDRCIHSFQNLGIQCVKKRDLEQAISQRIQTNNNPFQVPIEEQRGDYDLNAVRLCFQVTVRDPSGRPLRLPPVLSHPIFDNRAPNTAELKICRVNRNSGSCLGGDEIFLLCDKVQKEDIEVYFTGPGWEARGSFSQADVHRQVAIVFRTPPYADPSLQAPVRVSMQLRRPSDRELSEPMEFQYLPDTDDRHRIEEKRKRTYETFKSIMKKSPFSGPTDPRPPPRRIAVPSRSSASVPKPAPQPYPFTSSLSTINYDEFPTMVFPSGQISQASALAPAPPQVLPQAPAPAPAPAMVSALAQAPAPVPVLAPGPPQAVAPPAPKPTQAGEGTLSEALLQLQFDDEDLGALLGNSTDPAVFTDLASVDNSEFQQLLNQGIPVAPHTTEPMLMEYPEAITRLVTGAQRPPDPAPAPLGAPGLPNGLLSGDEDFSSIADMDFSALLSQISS

| Structure (SMILES) | Activity [1] | Activity [2] | Activity [3] | Activity [4] | Activity [5] | inhibition [6] | Activity [7] | Activity [8] | inhibition [9] | Activity [10] | inhibition at 5 µM [11] | Activity [12] | Activity [13] |
| --- | --- | --- | --- | --- | --- | --- | --- | --- | --- | --- | --- | --- | --- |
| C[C@@H]1C[C@H]2[C@@H]3CCC4=CC(=O)C=C[C@]4(C)[C@@]3(F)[C@@H](O)C[C@]2(C)[C@@]1(O)C(=O)CO | Active | Active | Active |  |  |  |  |  |  |  |  |  |  |
| COc1cc(-c2cc3c(C(C)=O)c(C)oc(=O)c3c(=O)o2)cc(OC)c1OC |  |  |  | Active | Active | inactive | Active | Non-toxic | Active | Active | 75% | Active | Active |
